The list is not random: actives were taken first. Their share in the collection is about 2.5%.
ABCB1 block: human ABCB1 inhibition, ABCG2 as counter-screen | P08183 | CCRF-Adr cells, JC-1 efflux, flow cytometry | inhibition, % at 6.6 µM | hit rate 0.067% among 190,000; in the data active = inhibition above about 40%;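 also: higher value means more JC-1 retained so stronger ABCB1 efflux block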
Target sequence (P08183 whole entry, looked up): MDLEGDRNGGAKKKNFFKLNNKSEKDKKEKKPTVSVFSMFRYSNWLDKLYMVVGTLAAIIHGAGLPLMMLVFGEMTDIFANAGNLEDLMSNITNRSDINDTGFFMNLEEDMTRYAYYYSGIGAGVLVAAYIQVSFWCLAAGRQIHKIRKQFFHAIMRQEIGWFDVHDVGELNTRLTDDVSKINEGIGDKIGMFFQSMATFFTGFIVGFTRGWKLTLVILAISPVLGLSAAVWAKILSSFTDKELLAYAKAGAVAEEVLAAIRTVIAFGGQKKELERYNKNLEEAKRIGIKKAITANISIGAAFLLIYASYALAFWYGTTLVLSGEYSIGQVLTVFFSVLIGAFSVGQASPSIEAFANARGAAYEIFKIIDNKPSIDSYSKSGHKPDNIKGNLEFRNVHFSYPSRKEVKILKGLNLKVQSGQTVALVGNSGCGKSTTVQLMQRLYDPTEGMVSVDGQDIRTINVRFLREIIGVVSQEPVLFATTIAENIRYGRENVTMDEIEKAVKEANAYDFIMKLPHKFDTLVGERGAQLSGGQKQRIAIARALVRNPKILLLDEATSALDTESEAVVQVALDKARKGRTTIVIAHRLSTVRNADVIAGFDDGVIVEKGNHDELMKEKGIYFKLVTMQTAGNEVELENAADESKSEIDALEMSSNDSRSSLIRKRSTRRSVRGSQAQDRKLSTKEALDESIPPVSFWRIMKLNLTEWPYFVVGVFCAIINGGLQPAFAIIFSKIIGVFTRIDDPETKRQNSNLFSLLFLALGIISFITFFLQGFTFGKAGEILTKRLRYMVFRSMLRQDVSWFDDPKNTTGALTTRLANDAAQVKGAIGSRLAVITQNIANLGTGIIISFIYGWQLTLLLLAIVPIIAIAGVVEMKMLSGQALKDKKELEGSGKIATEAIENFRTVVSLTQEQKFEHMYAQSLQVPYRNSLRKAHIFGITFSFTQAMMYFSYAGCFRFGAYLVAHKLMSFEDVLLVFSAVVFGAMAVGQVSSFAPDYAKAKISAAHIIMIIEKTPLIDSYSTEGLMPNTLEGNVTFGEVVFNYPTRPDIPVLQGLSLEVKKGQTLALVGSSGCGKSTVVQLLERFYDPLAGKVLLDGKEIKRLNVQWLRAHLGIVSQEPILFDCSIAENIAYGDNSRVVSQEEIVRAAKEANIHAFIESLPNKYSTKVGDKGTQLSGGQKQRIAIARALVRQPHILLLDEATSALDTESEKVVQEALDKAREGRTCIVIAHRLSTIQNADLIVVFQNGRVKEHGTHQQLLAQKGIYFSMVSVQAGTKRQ
MEKK2mut PB1 HTS: signal of MEK5 binding to mutant human MEKK2 PB1 domain; bead flow cytometry, Alexa488-MEK5 binding to MEKK2 mutant; percent response, % at 10 µM; hit rate 0.35% among 290,000; AID 1530; in the data active = percent response above about 24%, passing the limit was not always enough
MEKK2wt PB1 HTS: raises or lowers MEK5 binding to wildtype human MEKK2 PB1 domain; Q9Y2U5; AID 1531; hit rate 1.1% among 290,000; binding response (% of control), % at 10 µM; bead flow cytometry, Alexa488-MEK5 binding to MEKK2 WT; actives lie on both sides; in the data active = binding response below about 67% or above about 130%
MEKK3 PB1 HTS: MEKK3-MEK5 PB1 interaction, increase or decrease; hit rate 1.4% among 290,000; AID 1529; bead-based flow cytometry, Alexa488-MEK5 binding to MEKK3; actives lie on both sides; 0 = blocked by unlabeled MEK5, 100 = vehicle; binding response (% of control), % at 10 µM; Q99759;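 active = binding response more than 3 SD above or below the average of its plate-row segment, actives on both sides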;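 also: Alexa488 bead fluorescence after subtracting the streptavidin-only scavenger bead signal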
Efflux pump mplx: inhibitors of Candida antifungal efflux pumps expressed in yeast. S. cerevisiae Candida pump triplex, Nile Red efflux. inhibition, % at 10 µM. hit rate 0.44% among 330,000;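 active = plate passing quality check with inhibition over a set limit, or well fluorescence over plate mean plus 4 SD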;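 also: Nile Red retained in pooled yeast measured as flow cytometry median fluorescence; higher means more Nile Red kept so more efflux inhibition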
ABCG2 block: human ABCG2 inhibition, ABCB1 as counter-screen. Q9UNQ0. IgMXP3 cells, JC-1 efflux, flow cytometry. inhibition, % at 6.6 µM. hit rate 0.1% among 190,000. AID 1325;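 active = inhibition above 80%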
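Test system: IgMXP3 (ABCG2) plus far-red-tagged CCRF-Adr (ABCB1) cells / Amount: 3 million cells/mL in well / Reagent: JC-1 transporter substrate / Timing: 10 min compound exposure, 25 °C / Signal: flow cytometry, 530 nm JC-1 signal / Read-out: percent efflux inhibition, scaled nicardipine 100% to DMSO 0% / Benchmarks: nicardipine as high control, DMSO as low control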
Hits are given with their value.

For Cc1c(CCOC(=O)CC23CC4CC(CC(C4)C2)C3)sc[n+]1CC(=O)c1ccccc1 the results were ABCB1 block inactive, MEKK2mut PB1 HTS inactive, MEKK2wt PB1 HTS 139.0, MEKK3 PB1 HTS inactive, Efflux pump mplx inactive and ABCG2 block inactive.
Screening O=C(N=C1c2ccccc2CN1c1ccccc1)c1cccc([N+](=O)[O-])c1 returned ABCB1 block inactive, MEKK2mut PB1 HTS inactive, MEKK2wt PB1 HTS 5.0, MEKK3 PB1 HTS inactive, Efflux pump mplx inactive and ABCG2 block inactive.
Screening CN1CCN(C(=S)c2cn(CCOc3ccccc3F)c3ccccc23)CC1 returned ABCB1 block inactive, MEKK2mut PB1 HTS inactive, MEKK2wt PB1 HTS -9.0, MEKK3 PB1 HTS inactive, Efflux pump mplx inactive and ABCG2 block inactive.
COC(=O)c1c(C)nc(C)c(C(=O)OC)c1-c1cccs1 was read as ABCB1 block inactive, MEKK2mut PB1 HTS 64.0, MEKK2wt PB1 HTS inactive, MEKK3 PB1 HTS inactive, Efflux pump mplx inactive and ABCG2 block inactive.
CC(C)(C)c1ccc(C(=O)Nc2cccc([N+](=O)[O-])c2)cc1 was read as ABCB1 block inactive, MEKK2mut PB1 HTS inactive, MEKK2wt PB1 HTS inactive, MEKK3 PB1 HTS inactive, Efflux pump mplx inactive and ABCG2 block 116.1.
CCOC(=O)C1=C(C)Nc2ccccc2S1 was read as MEKK2mut PB1 HTS inactive, MEKK2wt PB1 HTS inactive, MEKK3 PB1 HTS inactive and Efflux pump mplx inactive.
COc1cc(/C=C2\SC(=S)N(NC(=O)c3ccncc3)C2=O)ccc1O was read as MEKK2mut PB1 HTS inactive, MEKK2wt PB1 HTS -3.0, MEKK3 PB1 HTS inactive and Efflux pump mplx inactive.
`O=C(NC1CCCC1)C(c1cccnc1)N(Cc1ccc(F)cc1)C(=O)c1csnn1` (stereo not drawn) gave MEKK2mut PB1 HTS inactive, MEKK2wt PB1 HTS inactive, MEKK3 PB1 HTS inactive and Efflux pump mplx inactive.
Screening COc1ccc(C2CC(c3cccs3)=NN2S(=O)(=O)c2ccc(C)cc2)cc1 (stereo not drawn) returned MEKK2mut PB1 HTS inactive, MEKK2wt PB1 HTS inactive, MEKK3 PB1 HTS inactive and Efflux pump mplx inactive.
`O=C(OC(C(=O)NC1CCCC1)c1ccncc1)C1=Cc2ccccc2OC1` (stereo not drawn) gave ABCB1 block inactive, MEKK2mut PB1 HTS inactive, MEKK2wt PB1 HTS inactive, MEKK3 PB1 HTS inactive, Efflux pump mplx inactive and ABCG2 block inactive.
Cc1nn2c(N)c(-c3ccccc3)cnc2c1-c1ccccc1 was read as MEKK2mut PB1 HTS inactive, MEKK2wt PB1 HTS inactive, MEKK3 PB1 HTS inactive and Efflux pump mplx inactive.
For COc1cc2c(cc1OC)C1(Nc3c-2c(-c2ccccc2)nn3-c2ccccc2)C(=O)Nc2ccccc21 (stereo not drawn) the results were ABCB1 block inactive, Efflux pump mplx 1.2 and ABCG2 block inactive.
For Cc1ccc(SCc2cn3c(C)csc3n2)cc1 the results were ABCB1 block inactive, MEKK2mut PB1 HTS inactive, MEKK2wt PB1 HTS inactive, MEKK3 PB1 HTS inactive, Efflux pump mplx inactive and ABCG2 block inactive.
`Cc1nc2nc(SCC(=O)NCCCN3CCCCCC3)nn2c(C)c1Cc1ccccc1` gave MEKK2mut PB1 HTS 34.0, MEKK2wt PB1 HTS 190.0, MEKK3 PB1 HTS inactive and Efflux pump mplx inactive.
`CNc1ccccc1C(C)(C)c1cc(-c2cccc(Br)c2)no1` gave ABCB1 block inactive, MEKK2mut PB1 HTS inactive, MEKK2wt PB1 HTS 9.0, MEKK3 PB1 HTS inactive, Efflux pump mplx inactive and ABCG2 block inactive.
Cc1cccc(OCc2n(CC(=O)OC3CC(C)CCC3C(C)C)c3ccccc3[n+]2C)c1 (stereo not drawn) was read as ABCB1 block inactive, MEKK2mut PB1 HTS inactive, MEKK2wt PB1 HTS 183.0, MEKK3 PB1 HTS inactive, Efflux pump mplx inactive and ABCG2 block inactive.
`CC(NC(=O)COC(=O)C1CCN(c2ccc(C(F)(F)F)cn2)CC1)c1ccc(F)cc1` (stereo not drawn) gave Efflux pump mplx inactive.
O=C1NC2(CCCCCC2)C(=O)N1Cc1ccccc1Cl was read as MEKK2mut PB1 HTS inactive, MEKK2wt PB1 HTS inactive, MEKK3 PB1 HTS inactive and Efflux pump mplx inactive.
For Cc1csc(SCC(=O)NCc2ccccc2)n1 the results were ABCB1 block inactive, MEKK2mut PB1 HTS inactive, MEKK2wt PB1 HTS inactive, MEKK3 PB1 HTS inactive, Efflux pump mplx inactive and ABCG2 block inactive.

High-throughput results (PubChem)
